The nature of this data set: Toxicity liver stage against HepG2, at 10uM. It is filed as cell-based. Further details: test concentration 10 uM, cell line HepG2-A16-CD81EGFP. The conditions noted are these: human, HepG2-A16-CD81EGFP cells; read-out: INHIBITION
Summed up: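 Uninfected HepG2-A16-CD81EGFP cells, 3 × 10^3 per well, 1536-well, plated on prespotted compound at 10 μM final, parasite-free screening media added to match infected plates; puromycin 10 μM positive, DMSO 0.5% negative; run in parallel with 48 h PbLuc assay at 37 °C, 5% CO2; viability by CellTiter-Glo luminescence, normalized to controls.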
Consider `Cc1nccn1Cc1nnc(C2CCCN(c3ncccc3F)C2)n1C` (stereo unspecified), for which the cytotoxicity at 10 µM is -4.93%.
Next, `CC(C)N(CCNC(=O)c1[nH]nc2ccc(I)cc12)C(C)C`: -41.1%; `CCN1CCC2(CC1)CC(NC(=O)N(C)C)c1cc(C)ccc12` (stereo unspecified): -13.1%.
For `Cc1ccccc1C(C)N(C)Cc1nc2c(cnn2C)c(=O)[nH]1` (stereo unspecified), the cytotoxicity at 10 µM is -6.69%.
Next, `CCCN1CCN(C(=O)c2cnc(C)nc2)[C@H]2CS(=O)(=O)C[C@H]21`: 0.0652%; `CN(C)Cc1nn(C)c2c1CCN(S(=O)(=O)c1cccs1)C2`: 4.52%; `Cc1nn(C)c(N(C)C)c1CNCc1ccnn1C`: -3.35%.
For the compound `CSC(CNS(C)(=O)=O)c1cccc(Cl)c1` (stereo unspecified), the cytotoxicity at 10 µM amounted to 6.27%.
In the case of `O=C(Cc1ccc2c(c1)CCO2)N1CCCC1c1noc(C2CC2)n1` (stereo unspecified) it was -7.71%; in that of `CC(C)Oc1cccc(CC(=O)NC2CCN(CC(N)=O)CC2)c1`, 3.05%.
In the case of `CN(C)C(=O)c1c[nH]nc1C1CCN(S(=O)(=O)c2ccc(Cl)cc2)CC1` it was -4.9%; in that of `COC(=O)C1CCN(c2cc(C)nc(-c3ccncc3)n2)CC1`, 2.76%; in that of `Cc1cnn(CC2CCCN2C(=O)c2ccc3[nH]c(=O)[nH]c3c2)c1` (stereo unspecified), -3.98%.
Take `O=C(O)c1cncc(Cc2ccc(F)cc2)c1`: the cytotoxicity at 10 µM was 2.39%.
In the case of `Cc1ncc(CN2CCc3c(nc(-c4ccccn4)[nH]c3=O)C2)n1C` it was -30.1%; in that of `CN1C[C@H](O)[C@]2(CCN(Cc3ccc(F)c(F)c3)C2)S1(=O)=O`, -1.42%; in that of `COCCn1ccc(=O)c(OCC(=O)Nc2ccc(OC)cc2)c1C`, 0.955%.
In the case of `COc1ccc(C2CCCN2Cc2nnnn2C2CC2)cc1OC` (stereo unspecified) it was 2.49%.
Next, `Cc1cnc(NS(=O)(=O)c2cccc(C#N)c2)s1`: 15%.
Take `Cc1noc(COCC(=O)Nc2cc(C)c(Br)cn2)n1`: the cytotoxicity at 10 µM was found to be 5.5%.
In the case of `CCOC(C)C(=O)N1CCN(S(C)(=O)=O)CC1` (stereo unspecified) it was -5.35%; in that of `Cn1cc(CN2CCCC3(COCCN(Cc4c[nH]nn4)C3)C2)cn1` (stereo unspecified), -0.501%; in that of `O=C(NCCc1ccncc1)[C@H]1CC[C@@H]2[C@@H](CCN2C2CCC2)O1`, -2.3%.
On to `COCCC1(C(=O)O)CCCN(CC(=O)NCCc2ccccc2)C1` (stereo unspecified), for which the cytotoxicity at 10 µM was determined as 2.66%.
In the case of `Cc1nn(C)c(C)c1CCC(=O)N(C)Cc1ccc2nsnc2c1` it was -1.62%; in that of `CC(C)N(Cc1ccc(C(F)(F)F)nc1)Cc1cnn(C)c1`, 1.36%.
In the case of `COc1ccc(Nc2ccc(C#N)cn2)cc1N1CCCC1=O` it was 10.1%; in that of `CCc1nnc2n1CCN(C(C(N)=O)c1ccc(F)cc1)C2` (stereo unspecified), -8.13%.
Next, `CNS(=O)(=O)c1ccc(CNC(=O)c2cccc(C)n2)cc1`: 7.17%; `CN1CCOCC2(CCN(Cc3ccc[nH]3)CC2)C1`: 0.442%; `NC(=O)CN1CCC(C(=O)NCc2ccc3nonc3c2)CC1`: -0.969%.
On to `O=C(COc1ccc(F)cc1F)N1CCOCC(O)(CN2CCCC2)C1` (stereo unspecified), for which the cytotoxicity at 10 µM amounted to 0.678%.
Turning to `Cc1cc(Nc2ccc(F)cn2)cc(C2CCN(Cc3ncc[nH]3)C2)n1` (stereo unspecified), the cytotoxicity at 10 µM was -8.26%.
In the case of `CCOC(=O)NC(CNC(=O)CCc1ccccn1)CC(C)C` (stereo unspecified), the cytotoxicity at 10 µM is -4.61%.
With `COc1ncc(C(=O)N2CCC3(CC2)C(=O)Nc2ccccc23)cn1`, the cytotoxicity at 10 µM was -140%.
Next, `CC(NCc1ccccc1Br)c1ccc2[nH]c(=O)[nH]c2c1` (stereo unspecified): -6.12%; `Cc1nc(CN2CCCC2c2nc(C(C)C)no2)cs1` (stereo unspecified): -9.7%.
In the case of `CCN(Cc1ccc(O)c(C(=O)O)c1)CC1CCOCC1` it was -5.24%.
In the case of `Cc1n[nH]c(C)c1CNc1ccc(-c2nc(C3CC3)no2)cn1` it was -24.3%; in that of `CCCNC(=O)N1CCN(Cc2cc(C)no2)CC1`, -1.18%; in that of `OCCN1CCCC(c2cccc(-c3ccccc3F)n2)C1` (stereo unspecified), 5.68%.
Turning to `CC(C)(C)NC(=O)[C@@H]1CNC[C@]12Cc1ccccc1C(=O)N2`, the cytotoxicity at 10 µM was -0.42%.
In the case of `COC(=O)CCCNC(=O)N1CCc2c([nH]c3ccc(Cl)cc23)C1` it was 9.43%; in that of `COCCC(=O)N(Cc1cccnc1)CC1CCN(C2CCCC2)CC1`, -5%; in that of `Cc1cccc(-c2nc(C)nn2CN2CCN(c3ncccn3)CC2)c1`, -6.45%.
For the compound `CN1CCCC(c2nccnc2-c2cccc(Cl)c2)C1` (stereo unspecified), the cytotoxicity at 10 µM came to 3.57%.
On to `CN(CC(F)(F)F)C(=O)C1CSCN1C(=O)OC(C)(C)C` (stereo unspecified), for which the cytotoxicity at 10 µM is -0.265%.
On to `O=C(NCC(F)(F)F)C1CSCN1S(=O)(=O)c1ccc(F)cc1` (stereo unspecified), for which the cytotoxicity at 10 µM is 1.85%.
Next, `COCc1cc(NCCc2ccc(S(N)(=O)=O)cc2)n2nccc2n1`: 6.45%; `CN(Cc1cccnc1)CC1CN(C(N)=O)Cc2nccn2C1` (stereo unspecified): -80.3%; `CCc1cc(C(=O)N2CCCC(Cc3ccc(NC)nn3)C2)on1` (stereo unspecified): -14.1%.
In the case of `N#Cc1ccc(CSCCN2CCOCC2)cc1` it was 4.2%.
Next, `CC(Oc1ccccc1C(F)(F)F)C(=O)NS(=O)(=O)C(C)C` (stereo unspecified): -7.19%; `Cn1cc(C[C@H]2[C@H](N3CCOCC3)CCN2C(=O)c2ccc[nH]2)cn1`: -75%; `Cc1csc(N2CCC(CCN3CCCC3=O)CC2)n1`: -5.7%.
Regarding `CC(CN1CCOC1=O)NC(=O)c1cccc(Cl)c1Cl` (stereo unspecified), the cytotoxicity at 10 µM was -3.26%.
Consider `O=C(c1c[nH]c(=O)c(Cl)c1)N1C[C@H]2CC[C@@H](C1)N(CC1CCC1)C2`, for which the cytotoxicity at 10 µM is -153%.
Next, `CCNC(=O)N1CC[C@@H](CC(=O)O)[C@@H](CC2=NCCc3ccccc32)C1`: 2.7%; `CCN(CC)C(=O)c1cc(C2(C)CCN(C(C)=O)CC2)nc(C)n1`: 5.27%.
In the case of `O=C(O)c1cc(S(=O)(=O)N2CCOc3ccccc32)ccc1F` it was -2.94%; in that of `O=C(CCc1nccs1)N1CCC(C(=O)O)(c2ccccc2)CC1`, 1.75%.
Take `CCn1cnnc1CNC(=O)N1CCCN(C(C)=O)CC1`: the cytotoxicity at 10 µM was determined as 1.18%.
Regarding `O=C(NCC1(O)CCOc2ccccc21)Nc1ccc2c(c1)OCO2` (stereo unspecified), the cytotoxicity at 10 µM was -5.12%.
Next, `Cc1noc([C@H]2C[C@H]3OCC[C@H]3N(S(C)(=O)=O)C2)n1`: -115%; `CN(Cc1ccco1)C(=O)Nc1cccnc1N1CCCC1`: -5.3%; `CC(=O)c1cccc(CN2CC(Oc3ccccc3C)C2)c1`: -4.16%.
On to `Cc1cc(NC(=O)NCC(C)O)n(C)n1` (stereo unspecified), for which the cytotoxicity at 10 µM stood at 1.69%.
For `CC(C)c1ncc(Cl)c(C(=O)N2CCN(C3CCCC3)CC2)n1`, the cytotoxicity at 10 µM was 8.69%.
Next, `CCOCCCC(=O)NC1CCN(C(C)c2ccccc2)CC1` (stereo unspecified): 4.05%.
In the case of `O=C(c1ccco1)N1CCN2C[C@H](Oc3cncnc3)C[C@H]2C1` it was -2.97%.
Next, `CCC(CNC1CCN(C(=O)N(C)C)CC1)Oc1ccccc1C` (stereo unspecified): 3.98%; `O=C(c1ccc(Cl)cc1F)N1CCC(Cn2cc(CO)nn2)CC1`: -1.36%; `COCCN1CCC2(CC1)CC(N1CCOCC1)c1ccc(C)cc12` (stereo unspecified): -106%.
For `COc1cccc(CCC(=O)Nc2c(C)nn(C)c2C)c1OC`, the cytotoxicity at 10 µM is 1.98%.
In the case of `CC(C)N(C)[C@@H]1CCN(S(C)(=O)=O)[C@H]1Cc1ccccc1` it was 5.7%.
In the case of `Cc1[nH]ncc1C(C)NCc1cccnc1` (stereo unspecified) it was -0.98%; in that of `O=C(NC1CCN(c2nccs2)CC1)c1cccs1`, 4.17%.
`OC(CN1CCC(c2ccn[nH]2)CC1)c1ccccc1F` (stereo unspecified): the cytotoxicity at 10 µM was -25.5%.
Next, `O=C([C@@H]1CCCN1c1nccc(Nc2ccccc2)n1)N1CCCCC1`: 0.325%; `Cn1cccc1-c1cc(C(=O)N2CC(c3cccnc3)C2)[nH]n1`: -13.7%; `CCC(NC(=O)C1CCN(S(=O)(=O)N(C)C)CC1)c1ccc(C)c(C)c1` (stereo unspecified): -1.02%.
In the case of `COCC1c2nnn(CC3CC3)c2CCN1C(=O)c1ccnnc1` (stereo unspecified) it was -7.44%.
In the case of `COc1ccc(C(=O)N2C[C@@H](C(=O)O)[C@H](c3ccccc3)C2)c(C)c1` it was 5.23%.
Take `O=C(Nc1cccc(C2SCCS2)c1)C1CCCN1c1nccs1` (stereo unspecified): the cytotoxicity at 10 µM was -10.1%.
As to `CCn1cc(CN2CCCN(C(=O)c3sc(C)nc3C)CC2)cn1`, the cytotoxicity at 10 µM was -14.4%.
In the case of `CCOC(=O)c1cc2c(=O)[nH]c(=O)n(CCc3ccccc3)c2nc1C` it was -6.28%.
Next, `O=C(CC1CCCC1)Nc1ccc(-n2cc(Br)cn2)nc1`: -51.2%; `O=C(CO)N1CCCC2(CCC(=O)N(CC3CC3)C2)C1` (stereo unspecified): 5.75%.
For `Cc1nc(CN2CCCC(N(C)c3cnc4ccccc4n3)C2)no1` (stereo unspecified), the cytotoxicity at 10 µM was -14.6%.
Next, `O=C(Cc1ccccn1)N1CCC(c2noc(-c3ccncc3)n2)CC1`: -26.8%; `COc1cccc(C2(NC(=O)CCNC(C)=O)CC2)c1`: 1.6%.
In the case of `CCc1nc(CN2CCCN(C(=O)c3c(C)noc3C)CC2)cs1` it was 1.74%; in that of `CCN(C(=O)C1CCC1)C(c1cccnc1)c1ccc2c(c1)CCO2` (stereo unspecified), -7.88%; in that of `O=C(NCc1ccco1)[C@@]12CCO[C@@H]1CCN(Cc1nccs1)C2`, 14.6%.
In the case of `CC(=O)Nc1ccc(CN2CCCC(c3cc4ncccc4[nH]3)C2)cc1` (stereo unspecified) it was 0.99%; in that of `O=C(c1ccc2c(c1)OCCCO2)N1CCCC(n2ccnc2)C1` (stereo unspecified), 0.893%.

The values above are taken from ChEMBL document CHEMBL4513216, “Probing the Open Global Health Chemical Diversity Library for Multistage-Active Starting Points for Next-Generation Antimalarials” (ACS Infect Dis, 2020).
